{"source": "ChEMBL document CHEMBL3045217", "about": "“Factors affecting the synergy of thiabendazole, sodium bicarbonate, and heat to control postharvest green mold of citrus fruit” (J Agric Food Chem, 2008)", "key": {"Fruit [1]": {"system": "Fruit", "experiment": "Total drug residues in Citrus sinensis cvs. Salustiana (Salustiana oranges) fruit at 600 mg/L treated for 3 min at 20 degC postharvest measured after overnight incubation at 17 degC by GC analysis", "format": "ADME", "conditions": "0.05 h", "method_in_brief": "(§1)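 'Salustiana' oranges were water-washed, dried, dipped, then dried overnight at 17 °C in the dark. Unextracted fruit were used for total residues. Peel from five oranges was frozen at -18 °C. 5 g homogenized peel was extracted with 10 mL ethyl acetate/hexane (1/1) plus 2 g NaCl, shaken 30 min, then 1 mL of organic layer was dried under N2, redissolved in acetone, and run by GC without cleanup. Results are on a whole-fruit basis.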"}, "Penicillium digitatum [2]": {"system": "Penicillium digitatum", "experiment": "Fungicidal activity against Penicillium digitatum infected Valenica oranges assessed as fruit weight loss at 400 mg/L treated for 1 min at 40 degC postharvest at 20 hr after fungal conidial inoculation measured after 21 days of storage at 17 degC in presence of 1% SBC (water Rvb = 12.71%)", "format": "functional"}, "Fruit [3]": {"system": "Fruit", "experiment": "Drug residues in Citrus sinensis cvs. Valencia late (Valencia oranges) at 400 mg/L treated for 1 min at 40 degC postharvest measured immediately post-drug treatment by GC analysis", "format": "ADME", "method_in_brief": "(§2)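 'Valencia' oranges were dipped 1 min in TBZ at 600 mg/L (20 °C, ±0.5, 1 or 2% wt/vol SBC), 400 mg/L (40 °C, ±SBC) or 200 mg/L (50 °C, alone), then air-dried. They were sampled at 0, 10 and 20 days at 17 °C. Peel of five fruit was frozen, and 5 g of homogenate was extracted with ethyl acetate/hexane (1/1) plus NaCl. The extract was dried under N2, taken up in acetone and analysed by GC. Results are mg/kg on a whole-fruit basis.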"}, "Inner fruit": {"system": "Inner fruit", "experiment": "Drug residues in Citrus sinensis cvs. Salustiana (Salustiana oranges) inner fruit at 600 mg/L treated for 1 min at 20 degC postharvest measured after overnight incubation at 17 degC in presence of 2% SBC by GC analysis", "format": "ADME", "method_in_brief": "(§3)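 'Salustiana' oranges were washed with water and air-dried. They were dipped 1 or 3 min in TBZ 600 mg/L at 20 or 50 °C, or 1 min in TBZ 600 mg/L plus 2% SBC at 20 °C, then dried overnight at 17 °C in the dark. Surface residue was taken by water extraction and wax residue by chloroform extraction. Inner residue was measured in fruit after both extractions. Extracts were dried under N2, taken up in acetone and analysed by GC. Values are mg/kg on a whole-fruit basis.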"}, "Penicillium digitatum [4]": {"system": "Penicillium digitatum", "experiment": "(§4) Fungicidal activity against TBZ-sensitive Penicillium digitatum infected Nova mandarins assessed as postharvest green mold incidence at 400 mg/L treated for 1 min at 40 degC at 20 hr after fungal conidial inoculation measured after 5 days of storage at 20 degC in presence of 2% SBC (water Rvb = 88.3%)", "format": "functional", "method_in_brief": "(§5)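 Fruit were surface-disinfected in 1 g/L hypochlorite for 30 s, rinsed, dried, then wounded twice equatorially (2 mm × 2 mm rod). Inoculation was a 1 min dip in P. digitatum conidia, 1 × 10^5 conidia/mL final. Fruit were held 20 h at 20 °C and 90% RH, dipped 1 min (SBC wt/vol), and air-dried. Storage was 20 °C, 90% RH. Decay incidence (% fruit with lesions) was scored at 5 d for mandarins and 7 d for oranges. Three replicates of 40 fruit were used; arcsin-transformed data were compared by LSD, p ≤ 0.05.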"}, "Penicillium digitatum [5]": {"system": "Penicillium digitatum", "experiment": "as §4, with “Valencia oranges” for “Nova mandarins”, “600” for “400”, “20” for “40”, “7” for “5”, “0.5%” for “2%”, “64.2%)” for “88.3%)”", "format": "functional", "method_in_brief": "as §5"}, "Fruit [6]": {"system": "Fruit", "experiment": "Drug residues in Citrus sinensis cvs. Valencia late (Valencia oranges) at 400 mg/L treated for 1 min at 40 degC postharvest measured after 10 days of storage at 17 degC in presence of 1% SBC by GC analysis", "format": "ADME", "method_in_brief": "as §2"}, "Penicillium digitatum [7]": {"system": "Penicillium digitatum", "experiment": "Fungicidal activity against Penicillium digitatum infected Valenica oranges assessed as fruit weight loss at 600 mg/L treated for 1 min at 20 degC postharvest at 20 hr after fungal conidial inoculation measured after 21 days of storage at 17 degC in presence of 0.5% SBC (water Rvb = 10.79%)", "format": "functional"}, "Fruit [8]": {"system": "Fruit", "experiment": "Drug residues in Citrus sinensis cvs. Valencia late (Valencia oranges) at 600 mg/L treated for 1 min at 20 degC postharvest measured immediately post-drug treatment in presence of 2% SBC by GC analysis", "format": "ADME", "method_in_brief": "as §2"}, "Penicillium digitatum [9]": {"system": "Penicillium digitatum", "experiment": "Fungicidal activity against TBZ-resistant Penicillium digitatum infected Valencia oranges assessed as postharvest green mold incidence at 600 mg/L treated for 1 min at 20 degC at 20 hr after fungal conidial inoculation measured after 7 days of storage at 20 degC (water Rvb = 96.7%)", "format": "functional"}, "Penicillium digitatum [10]": {"system": "Penicillium digitatum", "experiment": "as §4, with “Valencia oranges” for “Nova mandarins”, “7” for “5”, “1%” for “2%”, “29.2%)” for “88.3%)”", "format": "functional", "method_in_brief": "as §5"}, "Cuticular wax [11]": {"system": "Cuticular wax", "experiment": "Drug residues in Citrus sinensis cvs. Salustiana (Salustiana oranges) cuticular wax at 600 mg/L treated for 1 min at 20 degC postharvest measured after overnight incubation at 17 degC by GC analysis", "format": "ADME", "method_in_brief": "as §3"}, "Penicillium digitatum [12]": {"system": "Penicillium digitatum", "experiment": "Fungicidal activity against TBZ-sensitive Penicillium digitatum infected Nova mandarins assessed as postharvest green mold incidence at 200 mg/L treated for 1 min at 50 degC at 20 hr after fungal conidial inoculation measured after 5 days of storage at 20 degC (water Rvb = 98.3%)", "format": "functional", "method_in_brief": "as §5"}, "Fruit surface": {"system": "Fruit surface", "experiment": "Drug residues on Citrus sinensis cvs. Salustiana (Salustiana oranges) fruit surface at 600 mg/L treated for 3 min at 20 degC postharvest measured after overnight incubation at 17 degC by GC analysis", "format": "ADME", "conditions": "0.05 h", "method_in_brief": "as §3"}, "Penicillium digitatum [13]": {"system": "Penicillium digitatum", "experiment": "Fungicidal activity against TBZ-sensitive Penicillium digitatum infected Valencia oranges assessed as postharvest green mold incidence at 200 mg/L treated for 1 min at 50 degC at 20 hr after fungal conidial inoculation measured after 7 days of storage at 20 degC (water Rvb = 53.3%)", "format": "functional", "method_in_brief": "as §5"}, "Fruit [14]": {"system": "Fruit", "experiment": "Drug residues in Citrus sinensis cvs. Valencia late (Valencia oranges) at 200 mg/L treated for 1 min at 50 degC postharvest measured after 10 days of storage at 17 degC by GC analysis", "format": "ADME", "method_in_brief": "as §2"}, "Cuticular wax [15]": {"system": "Cuticular wax", "experiment": "Drug residues in Citrus sinensis cvs. Salustiana (Salustiana oranges) cuticular wax at 600 mg/L treated for 3 min at 50 degC postharvest measured after overnight incubation at 17 degC by GC analysis", "format": "ADME", "conditions": "0.05 h", "method_in_brief": "as §3"}, "Penicillium digitatum [16]": {"system": "Penicillium digitatum", "experiment": "(§6) Fungicidal activity against TBZ-resistant Penicillium digitatum infected Valencia oranges assessed as postharvest green mold incidence at 600 mg/L treated for 1 min at 20 degC at 20 hr after fungal conidial inoculation measured after 7 days of storage at 20 degC in presence of 0.5% SBC (water Rvb = 85.8%)", "format": "functional"}, "Fruit [17]": {"system": "Fruit", "experiment": "Drug residues in Citrus sinensis cvs. Valencia late (Valencia oranges) at 600 mg/L treated for 1 min at 20 degC postharvest measured after 10 days of storage at 17 degC by GC analysis", "format": "ADME", "method_in_brief": "as §2"}, "Fruit [18]": {"system": "Fruit", "experiment": "Total drug residues in Citrus sinensis cvs. Salustiana (Salustiana oranges) fruit at 600 mg/L treated for 1 min at 50 degC postharvest measured after overnight incubation at 17 degC by GC analysis", "format": "ADME", "method_in_brief": "as §1"}, "Penicillium digitatum [19]": {"system": "Penicillium digitatum", "experiment": "as §4, with “600” for “400”, “20” for “40”, “96.7%)” for “88.3%)”", "format": "functional", "method_in_brief": "as §5"}, "Penicillium digitatum [20]": {"system": "Penicillium digitatum", "experiment": "as §6, with “TBZ-sensitive” for “TBZ-resistant”, “2%” for “0.5%”, “20.8%)” for “85.8%)”", "format": "functional", "method_in_brief": "as §5"}}}
{"smiles": "c1ccc2[nH]c(-c3cscn3)nc2c1", "note": "[THIABENDAZOLE]", "values": [{"measurement": "Drug uptake", "setting": "Fruit [1]", "result": 1.1, "unit": "mg/kg"}, {"measurement": "Activity", "setting": "Penicillium digitatum [2]", "result": 12.11, "unit": "%"}, {"measurement": "Drug uptake", "setting": "Fruit [3]", "result": 0.83, "unit": "mg/kg"}, {"measurement": "Drug uptake", "setting": "Inner fruit", "result": 0.01, "unit": "mg/kg"}, {"measurement": "Activity", "setting": "Penicillium digitatum [4]", "result": 3.3, "unit": "%"}, {"measurement": "Activity", "setting": "Penicillium digitatum [5]", "result": 18.3, "unit": "%"}, {"measurement": "Drug uptake", "setting": "Fruit [6]", "result": 0.7, "unit": "mg/kg"}, {"measurement": "Activity", "setting": "Penicillium digitatum [7]", "result": 11.84, "unit": "%"}, {"measurement": "Drug uptake", "setting": "Fruit [8]", "result": 1.22, "unit": "mg/kg"}, {"measurement": "Activity", "setting": "Penicillium digitatum [9]", "result": 78.3, "unit": "%"}, {"measurement": "Activity", "setting": "Penicillium digitatum [10]", "result": 5, "unit": "%"}, {"measurement": "Drug uptake", "setting": "Cuticular wax [11]", "result": 0.17, "unit": "mg/kg"}, {"measurement": "Activity", "setting": "Penicillium digitatum [12]", "result": 3.3, "unit": "%"}, {"measurement": "Drug uptake", "setting": "Fruit surface", "result": 0.69, "unit": "mg/kg"}, {"measurement": "Activity", "setting": "Penicillium digitatum [13]", "result": 5.8, "unit": "%"}, {"measurement": "Drug uptake", "setting": "Fruit [14]", "result": 0.43, "unit": "mg/kg"}, {"measurement": "Drug uptake", "setting": "Cuticular wax [15]", "result": 0.48, "unit": "mg/kg"}, {"measurement": "Activity", "setting": "Penicillium digitatum [16]", "result": 38.3, "unit": "%"}, {"measurement": "Drug uptake", "setting": "Fruit [17]", "result": 1.57, "unit": "mg/kg"}, {"measurement": "Drug uptake", "setting": "Fruit [18]", "result": 1.12, "unit": "mg/kg"}, {"measurement": "Activity", "setting": "Penicillium digitatum [19]", "result": 0, "unit": "%"}, {"measurement": "Activity", "setting": "Penicillium digitatum [20]", "result": 2.5, "unit": "%"}]}
